From ChEMBL document CHEMBL1150057, “Bioactive ergost-5-ene-3 beta, 7 alpha-diol derivatives from Pseudobersama mossambicensis” (J Nat Prod, 1992) come the findings set out here.

The test system of assay [1] is Saccharomyces cerevisiae. The experiment in a line: DNA damaging activity against RS322YK rad52 DNA repair gene deficient Saccharomyces cerevisiae mutant assessed as drug level required to produce 12 mm zone of inhibition after 48 hrs. It counts as functional. In short, it runs like this:
(§1)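 Yeast agar-well diffusion: strain plated on YPD agar (7 mm layer); 6 mm wells cut with cork borer; sample dissolved in DMSO-MeOH (1:1), 100 μl per well. Plates read after 48 h at 30°. IC12 = concentration (μg/ml) giving a 12 mm inhibition zone, taken from dose-response curves by linear regression (log dose as Y, zone size as X).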

Assay [2] concerns Saccharomyces cerevisiae. The experiment in a line: DNA damaging activity against RS188N rad DNA repair gene expressing wild type Saccharomyces cerevisiae assessed as drug level required to produce 12 mm zone of inhibition after 48 hrs. The class given is functional. In short, it runs like this:
as §1

In assay [3] the test system is Saccharomyces cerevisiae. Description: DNA damaging activity against RS167N rad6 DNA repair gene deficient Saccharomyces cerevisiae mutant assessed as drug level required to produce 12 mm zone of inhibition after 48 hrs. It counts as functional. In outline: as §1
A further assay relates to P388. The experiment in a line: Cytotoxicity against mouse P388 cells. It counts as functional, cell-based.

As for `CC(C)C(O)(CO)CC[C@@H](C)[C@H]1CC[C@H]2[C@@H]3[C@H](O)C=C4C[C@@H](O)CC[C@]4(C)[C@H]3CC[C@]12C` (stereo partly drawn), the IC12 in the assay on Saccharomyces cerevisiae [1] is 1 µg/mL; in the assay on Saccharomyces cerevisiae [2], greater than 100 µg/mL.

As for `C=C(CC[C@@H](C)[C@H]1CC[C@H]2[C@@H]3[C@H](O)C=C4C[C@@H](O)CC[C@]4(C)[C@H]3CC[C@]12C)C(C)C`, the IC12 with Saccharomyces cerevisiae [1] was 8 µg/mL; in the assay with Saccharomyces cerevisiae [3], 12 µg/mL; in the assay with Saccharomyces cerevisiae [2] it was greater than 1500 µg/mL. In the assay on P388, this compound returned an IC50 of 4.3 µM.

Take `CC(C)C1(CC[C@@H](C)[C@H]2CC[C@H]3[C@@H]4[C@H](O)C=C5C[C@@H](O)CC[C@]5(C)[C@H]4CC[C@]23C)CO1` (stereo partly drawn): the IC12 in the assay on Saccharomyces cerevisiae [1] is 0.4 µg/mL; with Saccharomyces cerevisiae [3] it was 6 µg/mL; in the assay on Saccharomyces cerevisiae [2] it was greater than 50 µg/mL.

As to `CC[C@@]1(O)C(=O)OCc2c1cc1n(c2=O)Cc2cc3ccccc3nc2-1` [CAMPTOTHECIN], the IC12 with Saccharomyces cerevisiae [1] is 0.6 µg/mL; with Saccharomyces cerevisiae [3], 8.7 µg/mL.

For the compound `COC1=C(N)C(=O)c2nc(-c3nc(C(=O)O)c(C)c(-c4ccc(OC)c(OC)c4O)c3N)ccc2C1=O` [STREPTONIGRIN], the IC12 worked out at 0.4 µg/mL with Saccharomyces cerevisiae [1] and 2.4 µg/mL in the assay on Saccharomyces cerevisiae [3].

A word on the IC50: it is the concentration needed to halve the response being measured. High values mean weaker potency in that assay, low ones greater potency in that assay.
